Test results reported in the EternaBench riboswitch data.

Tested on: MS2 coat protein
Test: apparent Kd, MS2 coat protein; higher = weaker binding; RNA-MaP array
Procedure, shortened: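 Apparent Kd values come from the median of binding-curve fits to single clusters. To obtain them, designed RNAs transcribed on an Illumina sequencing chip from sequenced DNA templates were incubated at room temperature with fluorescently labeled MS2 coat protein at 1.5 nM to 3 μM, with or without input ligand, for 0.8–1.5 h at the lowest and 10–20 min at the highest concentrations. Designs measured on fewer than 10 clusters were excluded.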

[1] = designed as: OFF switch for flavin mononucleotide, no ligand
[2] = ligand present: flavin mononucleotide, designed as: OFF switch for flavin mononucleotide
[3] = designed as: ON switch for flavin mononucleotide, no ligand
[4] = ligand present: flavin mononucleotide, designed as: ON switch for flavin mononucleotide

| Sequence | apparent Kd [1] [nM] | apparent Kd [2] [nM] | further results |
| --- | --- | --- | --- |
| GAACGUAGAGGAUAUACGACAAUGCACUGAUCGACGAGUACACAUGAGGAUCACCCAUGUAGAAGGCUAGGAAU | 7.28 | 6.45 |  |
| GAAUACGUCAUGAUGAACAUGAGGAUCACCCAUGUAGUGCCUUAGGAUAUGCUACGAUUACUGCCGCAGAAGGAAGUGCAAGAA |  |  | apparent Kd [3]: 44.1 nM; apparent Kd [4]: 28.4 nM |
| GAGAGGAGGGAGAAGGAGAUAGUCUUCGGCAAUCUAGGAUAUCCACGUAGGGAAUCUCACAUGAGGAUCACCCAUGUUCAGCCG | 34.8 | 31.7 |  |
| GAGCUCCACAAGAAGGGCCGUUGCCCAUGGAAGGACGGCACAUGAGGAUCACCCAUGUUGGCAGGGCAGGAUAUUGCAUUUAUU | 26 | 82.8 |  |
| GAGUGGUAAGGAUAUAAUACGAAUACGGUGAAACCCGGCGUUUAGAAGGUACAUGAGGAUCACCCAUGUGAUUA | 13.2 | 13.8 |  |
| GAUAGUCCCAAGGAUAUGUGGGUUUUAUCUUCUACAGAAGGUGGGACAUGAGGAUCACCCAUGUUGCGGCGAGG | 26.8 | 261 |  |
| GAUAUGGUGGCUCAGGAUAUGCAAGGCUUAACAUGAGGAUCACCCAUGUUAUUUAAUGUGCAAGCGCAGAAGGGAGCUUGGCAAAA |  |  | apparent Kd [3]: 9.39 nM; apparent Kd [4]: 5.53 nM |
| GAUCAACAUGAGGAUCACCCAUGUUAGGAUAUCACACCGGAAAGUGAAAUGCUUUUCUUGAGAAGGAACAAGGC | 7.91 | 7.28 |  |
| GAUGACUUAGGAUAUCAAAUUCUCGACAUGAGGAUCACCCAUGUGUAUCCGCCAGGUUAGUGAGAAGGAAGUUGGA | 91.3 | 77.8 |  |
| GAUUGACAUGAGGAUCACCCAUGUAGCGUAUGGUGACUUCUGAAGGAUAUUAAUGCAGUGGCGGUUAAGAAGGUCAGCUAAUCG | 45.7 | 35 |  |
| GAUUGAGUUCUAGGAUAUCCAGAGCGGCGUGGGACAUGAGGAUCACCCAUGUGCUCUAUGAUCAUGGAGAAGGAGAACCCCGUU | 37.3 | 46 |  |
| GCAAAGUGAUCGGCCGCCACUGCAAUGCUUAAUGGAGGUCCACAUGAGGAUCACCCAUGUCUUCCCAGGACCGGGAUCUCGAGUU |  |  | apparent Kd (designed as: ON switch for tryptophan, no ligand): 60.7 nM; apparent Kd (ligand present: tryptophan, designed as: ON switch for tryptophan): 66.9 nM |
| GCACGGAAAGGAUAUACAUGAGGAUCACCCAUGUUUCUUCUCAGGGCAAUUACCACAUGUAGAAGGUUCUCCAG | 29.4 | 39.8 |  |
| GCAGUCCUCCGAGGAUAUAUGACAAUUGACGUGAGAUGUUAGCACAUGAGGAUCACCCAUGUUUUAUAGAAGGCGGGAUAGGUU |  |  | apparent Kd [3]: 20.5 nM; apparent Kd [4]: 18.3 nM |
| GGACAACAUGAGGAUCACCCAUGUGAGAAGUGCAAAGGAUAUCGCAGAAGUGAUAACGAACGAGAAGGUUGCCUCU |  |  | apparent Kd [3]: 23.6 nM; apparent Kd [4]: 10.1 nM |
| GGACGUGGGCAGGAUAUGCGAAUUGAUUGAGCGGCAGAAGGGCCUACAUGAGGAUCACCCAUGUAGAUGCUUAC | 5.4 | 11.7 |  |
| GGAUGCUCGACUCAGGAUAUACACACCGCAACAUGAGGAUCACCCAUGUAAUACGAACAAUGCACGUAGAAGGGAGGUUAACUCGA |  |  | apparent Kd [3]: 46.4 nM; apparent Kd [4]: 19.1 nM |
| GGAUUAAGCUAGAAGGUACGAUCACCGUGAUGGUAAGGAUAUAGAACGAUGCCGAUUCCAACAUGAGGAUCACCCAUGUUCCUA |  |  | apparent Kd [3]: 447 nM; apparent Kd [4]: 260 nM |
| GGCGCGGCAGGAUAUGGAUGACGUGACAUGAGGAUCACCCAUGUGCUUAGAUCAUUCGUACCAGAAGGGCCCGCAG | 4.29 | 4.3 |  |
| GGGAAACUCUACACUCACAACACAUGAGGAUCACCCAUGUUAAGAAGGUUCAGAACGGGCAAUCGAAAGGAUAUUAGGAUGGCU | 10.7 | 10.2 |  |
| GGGAGAGAGGUCAGGAUAUUGCGGCGAAAUGCAGUCAAGAAGGGACAUGAGGAUCACCCAUGUACAUCAAGAGC | 6.38 | 10.4 |  |

| Sequence | apparent Kd [1] [nM] | apparent Kd [2] [nM] | further results |
| --- | --- | --- | --- |
| GGGCGACAUGAGGAUCACCCAUGUGUCGAUACCAGUAUGAAUUUCUACCCUUGGCAGCGACGACACGGUUAUUUGUGCACUUCGA |  |  | apparent Kd (designed as: ON switch for theophylline, no ligand): 81.8 nM; apparent Kd (ligand present: theophylline, designed as: ON switch for theophylline): 200 nM |
| GGUACCGCGGUGAGGAUAUCCUGCGUUUGGCAGCUGGAGAAGGCACAUGAGGAUCACCCAUGUAAAGAGAAUGC | 10.5 | 16.2 |  |
| GGUCCACAUGAGGAUCACCCAUGUAAGGAUAUCCUGUUUUCUGGUUUAGAGUCGCGAAGGAGAAGGUACAUUAA | 22.5 | 41.1 |  |
| GGUCGUGAUAAGGAUAUUGGCUGUCGUGCAAUCCAAGAAGGUAUCACAUGAGGAUCACCCAUGUACGCGUGUUG | 44.1 | 85.6 |  |
| GGUCUGCCAUUUCAGGAUAUGCUCAGUGCAACAUGAGGAUCACCCAUGUCAGGCUCGAACGACUCGCAGAAGGGAAGUCACGGAUG |  |  | apparent Kd [3]: 102 nM; apparent Kd [4]: 61.4 nM |
| GGUGAAUUAGUGAGGAUAUGAUAGACAAACAAAAUACAGAAGGCACAUGAGGAUCACCCAUGUGACGGAGAGAA | 6.31 | 5.93 |  |
| GGUGUUCCUCUAGGAUAUAGCGAUACAUGAGGAUCACCCAUGUUACUCCAGCGCGGCGGAUCGCUCUAGAAGGAGACAUAGCCA | 75.1 | 53.4 |  |
| GGUUGACCUGAGGAACAUGAGGAUCACCCAUGUGUUAGCGGAAAGGAUAUUCGAUUGCACGUUAAGAAGAAGGUUCCAACGUUA |  |  | apparent Kd [3]: 14.4 nM; apparent Kd [4]: 15.8 nM |
| GGUUGAUGGUCGGCCGCCACUGUUGGUGCCAUGAGUUAAGUAUAGCACAUGAGGAUCACCCAUGUCAGGACCGGGACUCUACCCG |  |  | apparent Kd (designed as: OFF switch for tryptophan, no ligand): 14.6 nM; apparent Kd (ligand present: tryptophan, designed as: OFF switch for tryptophan): 18.1 nM |
| GUAAAACGGAAGAAGGCGCGGAGUACAGGGUAAAAUCAGGUCACAUGAGGAUCACCCAUGUGGAGCGAGGAUAUUCAUAAGGUA | 24.7 | 63.2 |  |
| GUACGGUUCCAAGGAUAUGAUAGGUGACAUGAGGAUCACCCAUGUGCCGGUGGUGGGAGCGAGGAUCAGAAGGUGGCCAGCGGU |  |  | apparent Kd [3]: 60 nM; apparent Kd [4]: 45.4 nM |
| GUAUGUGGUGAGGAUAUCCACCCGCGGGUAUAUGGAGAAGGCACUACAUGAGGAUCACCCAUGUUAACUUGCCA | 10.1 | 31.8 |  |
| GUCAGGUGGACAGGAUAUCGUGCUCGUAGACAUGAGGAUCACCCAUGUUCGCUCUUCUUCGGCAUCGAGAAGGGUCUCCAAUCU | 34.8 | 35.8 |  |
| GUCAUUGCGGAGGAUAUAAAGCAAACCAAGAUGUUAGAAGGCCGGACAUGAGGAUCACCCAUGUGAUUGCACGC | 17.6 | 15 |  |
| GUCCACGUCCAAGGAUAUAAUACGAUACAUGAGGAUCACCCAUGUAAGGAGUGUAGAGUACGAUGUUAGAAGGUGGCAUUGCAG | 11.9 | 11.1 |  |
| GUCGCAAUCCAGAAGGACGGGCUUGGCGAGUACGUAGGAUAUGGCAGUCACAUGAGGAUCACCCAUGUCAGGAAUUUAAUCAGG |  |  | apparent Kd [3]: 53.8 nM; apparent Kd [4]: 21.7 nM |
| GUCUUGUAAGGAUAUGAUCAGUAGGAAAGAUGGCAGCAUCAUCAGAAGGUACAUGAGGAUCACCCAUGUUGUGA | 17 | 22.9 |  |
| GUGAAACAUGAGGAUCACCCAUGUUAGGAUAUAACGCGACGGCAGGGAUCUGCGCUACUUAGAAGGAACGGGAC | 11.5 | 9.73 |  |
| GUGAUACUUGGAGGAUAUGCUUUCACCUGGUACUCUAUUACAGUGACAUGAGGAUCACCCAUGUAGCAGAAGGCCAGUCAUCGA |  |  | apparent Kd [3]: 18.8 nM; apparent Kd [4]: 9.73 nM |
| GUGAUCAGCGAGAAGGAGCGUGAACUGUUACGGAGAUGUAACAUAACAUGAGGAUCACCCAUGUGCUAGGAUAUCGGUAAAUAU |  |  | apparent Kd [3]: 13.3 nM; apparent Kd [4]: 7.4 nM |
| GUGGCGUAAGGAUAUCGUGGGAAGUGAUGAACGCUCUACUUCGAGAAGGUACAUGAGGAUCACCCAUGUGAGGG | 151 | 129 |  |
